Measurements from ChEMBL document CHEMBL1137313, “A chimeric ligand approach leading to potent antiprion active acridine derivatives: design, synthesis, and biological investigations” (J Med Chem, 2006).

tested on: ScN2a; test: Toxicity against mouse ScN2a cells measured as less than 80% confluency after 1 week; assay type: functional; details: not given
Summary of the method: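 RML-infected ScN2a mouse neuroblastoma cells cultured 1 week in MEM with 10% FCS, with compound renewed with medium every second day. Toxicity scored as confluency below 80% at the end of treatment.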

With `c1ccc2c(c1)Sc1ccccc1N2CCCN1CCN(CCCCNc2c3ccccc3nc3ccccc23)CC1` as the molecule, how does the Activity read?
Its Activity is 4000 nM.

For `COc1ccc2nc3cc(Cl)ccc3c(NCCCCN3CCN(CCCN(c4ccccc4)c4ccccc4)CC3)c2c1`, which Activity is on record?
The Activity was >1000 nM.

For `c1ccc(N(CCCN2CCN(CCCNc3c4ccccc4nc4ccccc34)CC2)c2ccccc2)cc1`, which Activity is on record?
The Activity was 1500 nM.

With `c1ccc2c(c1)Sc1ccccc1N2CCCN1CCN(CCCNc2c3ccccc3nc3ccccc23)CC1` as the molecule, how does the Activity read?
The Activity was 1000 nM.

With `c1ccc2c(c1)CCc1ccccc1N2CCCN1CCN(CCCCNc2c3ccccc3nc3ccccc23)CC1` as the molecule, how does the Activity read?
The Activity was 750 nM.

With `c1ccc(N(CCCN2CCN(CCCCNc3c4ccccc4nc4ccccc34)CC2)c2ccccc2)cc1` as the molecule, how does the Activity read?
The Activity was 1000 nM.

With `COc1ccc2nc3cc(Cl)ccc3c(NCCN3CCN(CCCN(c4ccccc4)c4ccccc4)CC3)c2c1` as the molecule, how does the Activity read?
The Activity was 1500 nM.

With `COc1ccc2nc3cc(Cl)ccc3c(NCCCCN3CCN(CCCN4c5ccccc5Sc5ccccc54)CC3)c2c1` as the molecule, how does the Activity read?
Its Activity is 2000 nM.

Which Activity does the source give for `COc1ccc2nc3cc(Cl)ccc3c(NCCN3CCN(CCCN4c5ccccc5Sc5ccccc54)CC3)c2c1` here?
The Activity was 4000 nM.

For `COc1ccc2nc3cc(Cl)ccc3c(NCCN3CCN(CCCN4c5ccccc5CCc5ccccc54)CC3)c2c1`, which Activity is on record?
Its Activity is 2000 nM.

With `c1ccc2c(c1)Sc1ccccc1N2CCCN1CCN(CCNc2c3ccccc3nc3ccccc23)CC1` as the molecule, how does the Activity read?
Its Activity is 3000 nM.

How did the Activity turn out when `c1ccc2c(c1)CCc1ccccc1N2CCCN1CCN(CCNc2c3ccccc3nc3ccccc23)CC1` was run?
The Activity was 500 nM.

`COc1ccc2nc3cc(Cl)ccc3c(NCCCCN3CCN(CCCN4c5ccccc5CCc5ccccc54)CC3)c2c1` was tested. Which Activity did it give?
Its Activity is 400 nM.

Which Activity does the source give for `c1ccc2c(c1)CCc1ccccc1N2CCCN1CCN(CCCNc2c3ccccc3nc3ccccc23)CC1` here?
The Activity was 1000 nM.

For `COc1ccc2nc3cc(Cl)ccc3c(NCCCN3CCN(CCCN(c4ccccc4)c4ccccc4)CC3)c2c1`, which Activity is on record?
Its Activity is 2000 nM.

For `c1ccc(N(CCCN2CCN(CCNc3c4ccccc4nc4ccccc34)CC2)c2ccccc2)cc1`, which Activity is on record?
The Activity was 1000 nM.

`COc1ccc2nc3cc(Cl)ccc3c(NCCCN3CCN(CCCN4c5ccccc5Sc5ccccc54)CC3)c2c1` was tested. Which Activity did it give?
The Activity was 2500 nM.

How did the Activity turn out when `COc1ccc2nc3cc(Cl)ccc3c(NCCCN3CCN(CCCN4c5ccccc5CCc5ccccc54)CC3)c2c1` was run?
The Activity was 1500 nM.

tested on: ScN2a; test: Inhibition of protease-resistant scrapie prion protein activity in ScN2a cells; assay type: functional, cell-based; details: Mus musculus
Summary of the method: (§1)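 Mouse N2a neuroblastoma cells chronically infected with RML scrapie, subcloned for high PrPSc. Grown in MEM with 10% FCS, penicillin-streptomycin and L-glutamine; compound renewed with medium every second day. Lysed day 7 (~80% confluent), proteinase K 20 µg/mL 30 min 37°C, ultracentrifuged pellet immunoblotted with anti-PrP antibody. EC50 from densitometry of five concentrations; full activity means complete loss of PK-resistant PrP; triplicate experiments.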

`c1ccc2c(c1)Sc1ccccc1N2CCCN1CCN(CCCCNc2c3ccccc3nc3ccccc23)CC1` was tested. Which EC50 did it give?
The EC50 was 300 nM.

For `COc1ccc2nc3cc(Cl)ccc3c(NCCCCN3CCN(CCCN(c4ccccc4)c4ccccc4)CC3)c2c1`, which EC50 is on record?
Its EC50 is 250 nM.

`c1ccc(N(CCCN2CCN(CCCNc3c4ccccc4nc4ccccc34)CC2)c2ccccc2)cc1` was tested. Which EC50 did it give?
The EC50 was 120 nM.

With `c1ccc2c(c1)Sc1ccccc1N2CCCN1CCN(CCCNc2c3ccccc3nc3ccccc23)CC1` as the molecule, how does the EC50 read?
The EC50 was 140 nM.

`c1ccc2c(c1)CCc1ccccc1N2CCCN1CCN(CCCCNc2c3ccccc3nc3ccccc23)CC1` was tested. Which EC50 did it give?
The EC50 was 150 nM.

How did the EC50 turn out when `c1ccc(N(CCCN2CCN(CCCCNc3c4ccccc4nc4ccccc34)CC2)c2ccccc2)cc1` was run?
Its EC50 is 230 nM.

For `COc1ccc2nc3cc(Cl)ccc3c(NCCN3CCN(CCCN(c4ccccc4)c4ccccc4)CC3)c2c1`, which EC50 is on record?
Its EC50 is 290 nM.

With `COc1ccc2nc3cc(Cl)ccc3c(NCCCCN3CCN(CCCN4c5ccccc5Sc5ccccc54)CC3)c2c1` as the molecule, how does the EC50 read?
The EC50 was 350 nM.

Which EC50 does the source give for `COc1ccc2nc3cc(Cl)ccc3c(NCCN3CCN(CCCN4c5ccccc5Sc5ccccc54)CC3)c2c1` here?
Its EC50 is 830 nM.

With `COc1ccc2nc3cc(Cl)ccc3c(NCCN3CCN(CCCN4c5ccccc5CCc5ccccc54)CC3)c2c1` as the molecule, how does the EC50 read?
Its EC50 is 570 nM.

With `CCN(CC)CCCC(C)Nc1c2ccc(Cl)cc2nc2ccc(OC)cc12` (stereo not drawn) [QUINACRINE] as the molecule, how does the EC50 read?
The EC50 was 300 nM.

For `c1ccc2c(c1)Sc1ccccc1N2CCCN1CCN(CCNc2c3ccccc3nc3ccccc23)CC1`, which EC50 is on record?
The EC50 was 370 nM.

How did the EC50 turn out when `c1ccc2c(c1)CCc1ccccc1N2CCCN1CCN(CCNc2c3ccccc3nc3ccccc23)CC1` was run?
The EC50 was 20 nM.

Which EC50 does the source give for `COc1ccc2nc3cc(Cl)ccc3c(NCCCCN3CCN(CCCN4c5ccccc5CCc5ccccc54)CC3)c2c1` here?
The EC50 was 80 nM.

`c1ccc2c(c1)CCc1ccccc1N2CCCN1CCN(CCCNc2c3ccccc3nc3ccccc23)CC1` was tested. Which EC50 did it give?
Its EC50 is 230 nM.

How did the EC50 turn out when `COc1ccc2nc3cc(Cl)ccc3c(NCCCN3CCN(CCCN(c4ccccc4)c4ccccc4)CC3)c2c1` was run?
The EC50 was 280 nM.

Which EC50 does the source give for `c1ccc(N(CCCN2CCN(CCNc3c4ccccc4nc4ccccc34)CC2)c2ccccc2)cc1` here?
The EC50 was 75 nM.

`COc1ccc2nc3cc(Cl)ccc3c(NCCCN3CCN(CCCN4c5ccccc5Sc5ccccc54)CC3)c2c1` was tested. Which EC50 did it give?
The EC50 was 200 nM.

For `CN(C)CCCN1c2ccccc2CCc2ccccc21` [IMIPRAMINE], which EC50 is on record?
The EC50 was 5000 nM.

With `COc1ccc2nc3cc(Cl)ccc3c(NCCCN3CCN(CCCN4c5ccccc5CCc5ccccc54)CC3)c2c1` as the molecule, how does the EC50 read?
Its EC50 is 260 nM.

tested on: ScN2a; test: Antiprion activity in ScN2a cells assessed as complete reduction of protease-resistant scrapie prion protein; assay type: functional, Mus musculus; details: not given; summary of the method: as §1

With `c1ccc2c(c1)Sc1ccccc1N2CCCN1CCN(CCCCNc2c3ccccc3nc3ccccc23)CC1` as the molecule, how does the Activity read?
Its Activity is 750 nM.

How did the Activity turn out when `COc1ccc2nc3cc(Cl)ccc3c(NCCCCN3CCN(CCCN(c4ccccc4)c4ccccc4)CC3)c2c1` was run?
The Activity was 500 nM.

For `c1ccc(N(CCCN2CCN(CCCNc3c4ccccc4nc4ccccc34)CC2)c2ccccc2)cc1`, which Activity is on record?
The Activity was 500 nM.

With `c1ccc2c(c1)Sc1ccccc1N2CCCN1CCN(CCCNc2c3ccccc3nc3ccccc23)CC1` as the molecule, how does the Activity read?
Its Activity is 500 nM.

How did the Activity turn out when `c1ccc2c(c1)CCc1ccccc1N2CCCN1CCN(CCCCNc2c3ccccc3nc3ccccc23)CC1` was run?
Its Activity is 400 nM.

How did the Activity turn out when `c1ccc(N(CCCN2CCN(CCCCNc3c4ccccc4nc4ccccc34)CC2)c2ccccc2)cc1` was run?
Its Activity is 400 nM.

Which Activity does the source give for `COc1ccc2nc3cc(Cl)ccc3c(NCCN3CCN(CCCN(c4ccccc4)c4ccccc4)CC3)c2c1` here?
Its Activity is 500 nM.

How did the Activity turn out when `COc1ccc2nc3cc(Cl)ccc3c(NCCCCN3CCN(CCCN4c5ccccc5Sc5ccccc54)CC3)c2c1` was run?
The Activity was 1000 nM.

For `COc1ccc2nc3cc(Cl)ccc3c(NCCN3CCN(CCCN4c5ccccc5Sc5ccccc54)CC3)c2c1`, which Activity is on record?
The Activity was 2000 nM.

`COc1ccc2nc3cc(Cl)ccc3c(NCCN3CCN(CCCN4c5ccccc5CCc5ccccc54)CC3)c2c1` was tested. Which Activity did it give?
The Activity was 1000 nM.

`CCN(CC)CCCC(C)Nc1c2ccc(Cl)cc2nc2ccc(OC)cc12` (stereo not drawn) [QUINACRINE] was tested. Which Activity did it give?
Its Activity is 500 nM.

Which Activity does the source give for `c1ccc2c(c1)Sc1ccccc1N2CCCN1CCN(CCNc2c3ccccc3nc3ccccc23)CC1` here?
Its Activity is 600 nM.

`c1ccc2c(c1)CCc1ccccc1N2CCCN1CCN(CCNc2c3ccccc3nc3ccccc23)CC1` was tested. Which Activity did it give?
The Activity was 75 nM.

`COc1ccc2nc3cc(Cl)ccc3c(NCCCCN3CCN(CCCN4c5ccccc5CCc5ccccc54)CC3)c2c1` was tested. Which Activity did it give?
Its Activity is 100 nM.

For `c1ccc2c(c1)CCc1ccccc1N2CCCN1CCN(CCCNc2c3ccccc3nc3ccccc23)CC1`, which Activity is on record?
Its Activity is 500 nM.

With `COc1ccc2nc3cc(Cl)ccc3c(NCCCN3CCN(CCCN(c4ccccc4)c4ccccc4)CC3)c2c1` as the molecule, how does the Activity read?
The Activity was 500 nM.

For `c1ccc(N(CCCN2CCN(CCNc3c4ccccc4nc4ccccc34)CC2)c2ccccc2)cc1`, which Activity is on record?
Its Activity is 200 nM.

For `COc1ccc2nc3cc(Cl)ccc3c(NCCCN3CCN(CCCN4c5ccccc5Sc5ccccc54)CC3)c2c1`, which Activity is on record?
The Activity was 500 nM.

`CN(C)CCCN1c2ccccc2CCc2ccccc21` [IMIPRAMINE] was tested. Which Activity did it give?
The Activity was 10000 nM.

For `COc1ccc2nc3cc(Cl)ccc3c(NCCCN3CCN(CCCN4c5ccccc5CCc5ccccc54)CC3)c2c1`, which Activity is on record?
The Activity was 500 nM.
